Active and inactive are the calls of the source. No cut-off for these calls is given here.
How the values were obtained:
MV4-11 [1] = assay: Antitumor activity against human MV4-11 cells xenografted in Balb/c nude mouse assessed as tumor growth inhibition at 50 mg/kg, po administered once daily and measured twice a week by caliper method relative to control; type: functional; details: MV4-11, po, read-out: TGI
MV4-11 [2] = assay: Induction of apoptosis in human MV4-11 cells after 24 hrs by Annexin V staining based assay; type: functional, cell-based
MV4-11 [3] = assay: Antiproliferative activity against human MV4-11 cells after 72 hrs by CCK8 or SRB assay; type: functional, cell-based
MV4-11 [4] = assay: Antitumor activity against human MV4-11 cells xenografted in Balb/c nude mouse assessed as tumor growth inhibition at 100 mg/kg, po administered once daily and measured twice a week by caliper method relative to control; type: functional; details: MV4-11, po, read-out: TGI
MV4-11 [5] = assay: Induction of apoptosis in human MV4-11 cells assessed as reduction in XIAP level after 24 hrs by Western blot analysis; type: functional, cell-based
MV4-11 [6] = assay: Induction of apoptosis in human MV4-11 cells assessed as increase in cleaved caspase-8 level after 24 hrs by Western blot analysis; type: functional, cell-based
In short: (§1)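 MV4-11 cells exposed to test agent at the indicated doses for 24 h. Lysates immunoblotted for full-length and cleaved caspase-3, -7, -8 and -9, with GAPDH as the loading reference.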

MV4-11 [7] = assay: Induction of apoptosis in human MV4-11 cells assessed as reduction in c-IAP2 level after 24 hrs by Western blot analysis; type: functional, cell-based
MV4-11 [8] = assay: Induction of apoptosis in human MV4-11 cells assessed as reduction in c-IAP1 level after 24 hrs by Western blot analysis; type: functional, cell-based
RKO = assay: Induction of cell cycle arrest in human RKO cells assessed as increase in accumulation at G1 phase at 100 nM after 24 hrs by propidium iodide staining based flow cytometric analysis; type: functional
Homo sapiens = species: Homo sapiens; assay: Antiproliferative activity against human TY82 cells after 72 hrs by CCK8 or SRB assay; type: functional, cell-based
MV4-11 [9] = assay: Induction of apoptosis in human MV4-11 cells assessed as increase in cleaved caspase-9 level after 24 hrs by Western blot analysis; type: functional, cell-based; in short: as §1
MM1.S = assay: Antiproliferative activity against human MM1S cells after 72 hrs by CCK8 or SRB assay; type: functional, cell-based
In short: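 IC50 against MM.1S cell proliferation was taken as the mean of three independent experiments, each run in triplicate, reported with SEM.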

`Cc1sc2c(c1C)C(c1ccc(Cl)cc1)=N[C@@H](CC(=O)Nc1ccc(O)cc1)c1nnc(C)n1-2` [BIRABRESIB] was tested, and the inhibition in vivo at 50 mg/kg (MV4-11 [1]) was 71.5%, the Activity (MV4-11 [2]) was “Active” and the Activity (MV4-11 [3]) was “Active”. The inhibition in vivo at 100 mg/kg (MV4-11 [4]) was 87.5%, the Activity (MV4-11 [5]) was “Dose-dependent effect” and the Activity (MV4-11 [6]) was “Dose-dependent effect”. The Activity (MV4-11 [7]) was “Dose-dependent effect”, the Activity (MV4-11 [8]) was “Dose-dependent effect” and the Activity (RKO) was “Active”. For the same compound, the Activity (Homo sapiens) was “Active”, the Activity (MV4-11 [9]) was “Dose-dependent effect” and the IC50 (MM1.S) was 6.3 nM.
